Source: PubChem
In the library only some 3.6% were active in any assay of this set; here they are far more common.
NadD inh: inhibitors of Staphylococcus aureus NadD; purified NadD enzyme, colorimetric absorbance read-out; hit rate 0.78% among 360,000; AID 602399; inhibition, % at 20 µM; in the data active = inhibition above about 26%
ATG4B inh: ATG4B (human) cysteine protease inhibition; Q9Y4P1; ATG4B cleavage of LC3-PLA2, NBD-HPC fluorescence, 1 h; inhibition, % at 8.33 µM; hit rate 0.51% among 340,000; AID 504462; in the data active = inhibition above about 40%
Target sequence (Q9Y4P1 whole entry, looked up): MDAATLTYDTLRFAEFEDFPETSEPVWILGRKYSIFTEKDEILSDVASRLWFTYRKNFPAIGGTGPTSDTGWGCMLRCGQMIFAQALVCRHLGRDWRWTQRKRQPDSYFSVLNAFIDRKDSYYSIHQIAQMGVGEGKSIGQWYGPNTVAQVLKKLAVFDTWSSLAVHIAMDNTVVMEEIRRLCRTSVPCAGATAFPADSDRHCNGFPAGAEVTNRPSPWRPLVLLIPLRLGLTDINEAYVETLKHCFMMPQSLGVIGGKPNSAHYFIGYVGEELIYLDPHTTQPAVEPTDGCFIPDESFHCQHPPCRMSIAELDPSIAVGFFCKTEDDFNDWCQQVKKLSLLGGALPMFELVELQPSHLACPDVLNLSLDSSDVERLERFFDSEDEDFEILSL
UCH37 DUB inh: human UCH37 deubiquitinating enzyme inhibition; Q9Y5K5; purified proteasome/UCH37, Ub-AMC cleavage fluorescence; inhibition, % (no concentration beside the values); AID 588478; hit rate 0.33% among 330,000;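 active = mean inhibition over replicate wells above about 20%, limit read from the data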
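Assay system: Proteasome-bound UCH37. Buffer or medium: pH 7.4 Tris-HCl (50 mM) with ovalbumin, ATP-MgCl2, DTT. Incubation: 30 min preincubation with enzyme, 25 min cleavage at room temperature. Measured by: fluorescence, ex 355 nm, em 460 nm. Read-out basis: percent inhibition. Control set: wells without proteasome as full block, compound-free enzyme plus substrate as uninhibited.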
SENP1 FRET inh: inhibitors of human SENP1 SUMO protease catalytic domain; Q9P0U3; AID 624204; hit rate 0.21% among 360,000; inhibition, % at 10 µM; recombinant SENP1 catalytic domain, CyPet-SUMO1-YPet FRET cleavage;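 active = inhibition at least 30% at 10 µM, raw YFP signal under a set limit, fluorescence ratio 0.5 to 1.5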
Target sequence (Q9P0U3 419-644 limits assumed): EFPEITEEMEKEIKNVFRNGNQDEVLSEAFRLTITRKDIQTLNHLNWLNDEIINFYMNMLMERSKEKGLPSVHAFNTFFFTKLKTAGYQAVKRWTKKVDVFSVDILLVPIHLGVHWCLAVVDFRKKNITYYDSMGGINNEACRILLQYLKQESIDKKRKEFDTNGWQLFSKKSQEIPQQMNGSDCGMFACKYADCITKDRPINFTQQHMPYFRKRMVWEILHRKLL
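system = hSENP1 catalytic domain, recombinant | reagent = SFCypet-SUMO1-SFYpet substrate at 25 nM | doses = one dose per compound, 10 µM, 0.5% DMSO | incubation = enzyme reaction for 50 min at room temperature, dark | measured by = FRET, CFP and YFP emission | controls = no-enzyme low, enzyme-DMSO high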
GRIN3A LBD mod: modulators (binders) of human NR3A ligand-binding domain; NR3A LBD differential scanning fluorimetry, Tm shift; 0% = protein alone, 100% = glycine-bound protein; Tm shift relative to glycine control, % at 25 µM; hit rate 2.5% among 340,000; AID 1259313;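 active = melting temperature shift of at least 10% of the positive control shift, at one fixed dose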
SENP1 inh conf: SENP1 (human) inhibition, single concentration confirmation | recombinant SENP1, CyPet-SUMO1-YPet FRET cleavage | shares compounds with SENP1 FRET inh | hit rate 34% among 520 | inhibition, % at 10 µM; in the data active = inhibition mostly above about 35%, no sharp cut-off; inactive = mostly below about 32%
SENP1 kin conf: confirmation of human SENP1 SUMO protease inhibitors, kinetic. shares compounds with SENP1 FRET inh. recombinant SENP1, CyPet-SUMO1-YPet FRET kinetic cleavage. inhibition, % at 10 µM. hit rate 26% among 520; in the data active = inhibition mostly above about 32%, no sharp cut-off; inactive = mostly below about 29%
Hits are given with their value.

Screening O=c1[nH]c2cc3ccccc3cc2nc1-c1nnnn1C1CCCC1 returned NadD inh inactive, SENP1 FRET inh 69.9, SENP1 inh conf 125.1 and SENP1 kin conf 77.9.
`Fc1ccc(-c2cnn3c(-c4cccs4)ccnc23)cc1` gave NadD inh inactive, ATG4B inh inactive, UCH37 DUB inh inactive, SENP1 FRET inh 56.0, GRIN3A LBD mod inactive, SENP1 inh conf inactive and SENP1 kin conf inactive.
Screening C=CCNC(=S)NN=C(C)c1cccc(NC(C)=O)c1 returned UCH37 DUB inh inactive.
Screening O=C(NC(=S)Nc1ccccc1O)c1cncc(Br)c1 returned NadD inh inactive, ATG4B inh inactive, UCH37 DUB inh inactive, SENP1 FRET inh 29.6, GRIN3A LBD mod inactive, SENP1 inh conf inactive and SENP1 kin conf inactive.
For Cc1ccc(N(CC(=O)NCc2ccco2)C(=O)CCC(=O)Nc2ccccn2)cc1C the results were NadD inh inactive, ATG4B inh inactive, UCH37 DUB inh inactive, SENP1 FRET inh inactive and GRIN3A LBD mod inactive.
`CNC(=S)NN=Cc1ccc(-c2cccc(C(=O)O)c2)o1` gave UCH37 DUB inh inactive.
O=C(NCCCCCCNC(=O)OCc1ccccc1)OCc1ccccc1 was read as NadD inh inactive, ATG4B inh inactive, UCH37 DUB inh inactive, SENP1 FRET inh inactive and GRIN3A LBD mod inactive.
Screening COc1ccccc1/C=C(/C(=O)OCC(N)=O)c1ccccc1 returned NadD inh inactive, ATG4B inh inactive, UCH37 DUB inh inactive, SENP1 FRET inh inactive and GRIN3A LBD mod inactive.
`COc1ccc(-c2csc(NC(CO)c3nc4ccccc4n3Cc3ccc(C)cc3)n2)cc1` (configuration not stated) gave NadD inh inactive, ATG4B inh inactive, UCH37 DUB inh inactive, SENP1 FRET inh inactive and GRIN3A LBD mod inactive.
`COc1ccc(N/N=C(/C)c2cnnc(-c3ccccc3)n2)cc1` gave NadD inh inactive, ATG4B inh inactive, SENP1 FRET inh 65.9, GRIN3A LBD mod 13.2, SENP1 inh conf inactive and SENP1 kin conf inactive.
`CCOc1ccc(CCN2C(=O)C(=O)N([C@@H](Cc3ccccc3)CN3CCC[C@H]3CN3C(=O)C(=O)NC[C@@H]3Cc3ccccc3)C[C@@H]2Cc2ccccc2)cc1` gave NadD inh inactive and SENP1 FRET inh inactive.
For CC(=O)Nc1cc(-c2ccc(N3CCN(C)CC3)cc2)cn2c(-c3cccc(C(C)=O)c3)cnc12 the results were NadD inh inactive, SENP1 FRET inh 36.6, SENP1 inh conf inactive and SENP1 kin conf inactive.
`Cc1cc(C)n2c(NC3CCCC3)c(-c3cccnc3)nc2n1` gave NadD inh inactive, SENP1 FRET inh 32.4, SENP1 inh conf inactive and SENP1 kin conf inactive.
For CC(=O)Nc1ccc(S(=O)(=O)N(C)CC(=O)NN=Cc2cccc(O)c2)cc1 the results were UCH37 DUB inh inactive.
CCC(=NNC(=O)c1ccccc1)c1ccc(OCCN2CCOCC2)cc1 was read as UCH37 DUB inh inactive.
Cc1cc(C)n2c(Nc3c(C)cccc3C)c(-c3cccnc3)nc2n1 was read as NadD inh inactive, SENP1 FRET inh 64.0, SENP1 inh conf 38.6 and SENP1 kin conf inactive.
Screening CC(C)c1ccc(C=NNC(=O)c2ccccc2Cl)cc1 returned UCH37 DUB inh inactive.
Screening CCC(=O)Nc1ccc(C(C)=NNC(=O)c2c(-c3ccccc3Cl)noc2C)cc1 returned UCH37 DUB inh inactive.
`CCCCC(CC)CO` (configuration not stated) gave NadD inh inactive, ATG4B inh inactive, UCH37 DUB inh inactive, SENP1 FRET inh inactive and GRIN3A LBD mod inactive.
Cc1cc(C)n(CC(=O)NN=Cc2ccc3c(c2)OCO3)n1 was read as UCH37 DUB inh inactive.
`Cc1nc2ccccc2c(=O)n1N=Cc1ccc2ccccc2c1O` gave UCH37 DUB inh inactive.
COc1ccc(N2CCN(C(=O)c3ccc4c(c3)NC(=O)C(CSCc3ccccc3F)N4)CC2)cc1 (configuration not stated) was read as NadD inh 56.4, SENP1 FRET inh 33.0, SENP1 inh conf inactive and SENP1 kin conf inactive.
`Cc1ccc(/C=C2/SC(=S)N(CC(=O)Nc3ncc(Cc4ccc(C)cc4)s3)C2=O)cc1` gave NadD inh inactive, ATG4B inh inactive, UCH37 DUB inh inactive, SENP1 FRET inh inactive and GRIN3A LBD mod inactive.
`O=[N+]([O-])c1cccc(-c2ccn[nH]2)c1` gave NadD inh inactive, ATG4B inh inactive, UCH37 DUB inh inactive, SENP1 FRET inh inactive and GRIN3A LBD mod inactive.
O=c1[nH]c2cc3ccccc3cc2nc1-c1nnnn1Cc1ccccc1 was read as NadD inh inactive, SENP1 FRET inh 41.0, SENP1 inh conf 80.3 and SENP1 kin conf 50.0.
Screening CC(=O)Nc1cc(-c2ccc(N3CCN(C)CC3)cc2)cn2c(-c3ccc(F)c(Cl)c3)cnc12 returned NadD inh inactive, SENP1 FRET inh 41.9, SENP1 inh conf inactive and SENP1 kin conf inactive.
For O=C1OC(c2ccc(Cl)cc2)=C/C1=C/c1cccnc1 the results were NadD inh inactive, ATG4B inh inactive, UCH37 DUB inh inactive, SENP1 FRET inh inactive and GRIN3A LBD mod inactive.
For COc1ccc([C@H]2CC(=O)C=C(c3cccc(Cl)c3O)C2)cc1OC the results were NadD inh inactive, ATG4B inh inactive, UCH37 DUB inh inactive, SENP1 FRET inh 33.2, GRIN3A LBD mod inactive, SENP1 inh conf 74.0 and SENP1 kin conf 61.7.
O=C1C=Cc2ccccc2/C1=C/c1[nH]c(=O)[nH]c1O was read as NadD inh inactive, ATG4B inh inactive, SENP1 FRET inh 59.5, GRIN3A LBD mod inactive, SENP1 inh conf 103.8 and SENP1 kin conf 75.5.
O=C1C=C(c2cccc(Cl)c2O)C[C@@H](c2ccc3c(c2)OCO3)C1 was read as NadD inh inactive, ATG4B inh inactive, UCH37 DUB inh inactive, SENP1 FRET inh 49.9, GRIN3A LBD mod inactive, SENP1 inh conf 95.4 and SENP1 kin conf 76.8.
`Cc1cccc(NC(=O)c2ccc(NCCc3ccccc3)c([N+](=O)[O-])c2)c1` gave NadD inh inactive, ATG4B inh inactive, UCH37 DUB inh inactive, SENP1 FRET inh 85.9, GRIN3A LBD mod inactive, SENP1 inh conf inactive and SENP1 kin conf inactive.
For Cn1ncc(N=Cc2ccccc2O)c1C(=O)Nc1ccccc1 the results were NadD inh inactive, ATG4B inh inactive, UCH37 DUB inh inactive, SENP1 FRET inh 37.0, GRIN3A LBD mod inactive, SENP1 inh conf inactive and SENP1 kin conf inactive.
`CCc1ccc(NC(=O)CCc2c(C)nn(-c3ccc(N4CCCCC4)nn3)c2C)cc1` gave NadD inh inactive, ATG4B inh inactive, UCH37 DUB inh inactive, SENP1 FRET inh inactive and GRIN3A LBD mod inactive.
`N#C/C(C(=O)NCCc1ccccc1)=C1/N=C(NC(=O)c2cccs2)c2ccccc21` gave NadD inh inactive, ATG4B inh inactive, UCH37 DUB inh inactive, SENP1 FRET inh 35.7, GRIN3A LBD mod inactive, SENP1 inh conf inactive and SENP1 kin conf inactive.
CCCCCc1ccc(-c2cn(Cc3cccc(OC)c3)nn2)cc1 was read as NadD inh inactive, ATG4B inh inactive, UCH37 DUB inh inactive, SENP1 FRET inh inactive and GRIN3A LBD mod inactive.
